Laboratory results from ChEMBL document CHEMBL4346763, “Incorporation of a chiral gem-disubstituted nitrogen heterocycle yields an oxazolidinone antibiotic with reduced mitochondrial toxicity” (Bioorg Med Chem Lett, 2019).
≈ marks a conversion by molar mass, not a printed value. Each block holds one compound with its values, some of them ahead of it.

Experiments:
Staphylococcus aureus [1] = experiment: Antibacterial activity against Staphylococcus aureus JC9213 by CLSI based broth dilution assay; format: functional
[2] = Inhibition of protein synthesis in mitochondria (unknown origin) assessed as [35S]methionine incorporation incubated for 15 to 120 mins by paper disk assay; design: species or system Homo sapiens
Staphylococcus aureus [3] = experiment: Antibacterial activity against methicillin-resistant Staphylococcus aureus ATCC 43300 measured after 18 hrs by broth microdilution method; format: functional; details: ATCC 43300, 18 h
Outline: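 S. aureus ATCC 43300 grown overnight in cation-adjusted Mueller Hinton broth at 37 °C, diluted 40-fold and regrown 1.5-3 h to mid-log. Inoculum 5×10^5 CFU/mL added to 8-point 1:2 serial dilutions from a top final concentration of 32 μg/mL or 20 μM, DMSO ≤0.5%, in duplicate. Incubated 18 h at 37 °C without shaking.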

Staphylococcus aureus [4] = experiment: Antibacterial activity against methicillin-sensitive Staphylococcus aureus ATCC 8235-4 measured after 16 hrs by broth microdilution method; format: functional; details: ATCC 8235-4, 16 h
Outline: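 Overnight culture diluted 1:200 into plates, sealed, shaken at 150 RPM at 37 °C for 16 h, then OD600 read. MIC defined as the concentration giving at least 90% growth inhibition relative to DMSO-treated wells; μM converted to μg/mL and rounded to nearest integer.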

Staphylococcus aureus [5] = experiment: Antibacterial activity against methicillin-sensitive Staphylococcus aureus ATCC 8235-4 at 6 ug/ml measured after 16 hrs by broth microdilution method relative to control; format: functional; details: ATCC 8235-4, 16 h
Outline: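 Overnight S. aureus 8235-4 culture diluted 1:200 into LB broth containing compound at 4–22 μM in 2 μM steps. Plates sealed and shaken at 150 rpm, 37 °C, 16 h. OD600 read, and growth inhibition expressed relative to DMSO carrier-only wells. μM values converted to μg/mL and rounded to the nearest integer.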

[6] = Aqueous solubility of compound; format: physicochemical; details: buffer
[7] = Stability in gastric pH assessed as compound remaining after 24 hrs relative to control; format: physicochemical
HepG2 = experiment: Cytotoxicity against human HepG2 cells assessed as reduction in cell viability by CellTiter-Glo assay; format: cell-based
Cytochrome P450 1A2 = biological target: T1, Cytochrome P450 1A2 (Homo sapiens, UniProt P05177); experiment: Inhibition of CYP1A2 (unknown origin); format: ADME
T1 sequence (P05177 whole entry): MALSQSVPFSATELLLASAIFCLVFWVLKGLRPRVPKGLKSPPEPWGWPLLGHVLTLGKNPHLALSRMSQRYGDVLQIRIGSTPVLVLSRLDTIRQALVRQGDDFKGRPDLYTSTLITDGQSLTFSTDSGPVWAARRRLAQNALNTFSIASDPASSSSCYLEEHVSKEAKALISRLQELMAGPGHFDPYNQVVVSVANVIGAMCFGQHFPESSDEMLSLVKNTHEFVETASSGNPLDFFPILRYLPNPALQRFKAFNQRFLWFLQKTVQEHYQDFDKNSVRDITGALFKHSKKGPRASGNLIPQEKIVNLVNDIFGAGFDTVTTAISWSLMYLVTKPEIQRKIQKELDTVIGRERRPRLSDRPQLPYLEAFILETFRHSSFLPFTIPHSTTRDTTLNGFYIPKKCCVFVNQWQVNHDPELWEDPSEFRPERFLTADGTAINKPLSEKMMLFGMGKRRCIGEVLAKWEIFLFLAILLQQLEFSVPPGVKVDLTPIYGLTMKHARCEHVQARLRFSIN

Cytochrome P450 2C9 = Cytochrome P450 2C9 (Homo sapiens, UniProt P11712); experiment: Inhibition of CYP2C9 (unknown origin); format: ADME
Cytochrome P450 2C9, sequence (P11712 whole entry): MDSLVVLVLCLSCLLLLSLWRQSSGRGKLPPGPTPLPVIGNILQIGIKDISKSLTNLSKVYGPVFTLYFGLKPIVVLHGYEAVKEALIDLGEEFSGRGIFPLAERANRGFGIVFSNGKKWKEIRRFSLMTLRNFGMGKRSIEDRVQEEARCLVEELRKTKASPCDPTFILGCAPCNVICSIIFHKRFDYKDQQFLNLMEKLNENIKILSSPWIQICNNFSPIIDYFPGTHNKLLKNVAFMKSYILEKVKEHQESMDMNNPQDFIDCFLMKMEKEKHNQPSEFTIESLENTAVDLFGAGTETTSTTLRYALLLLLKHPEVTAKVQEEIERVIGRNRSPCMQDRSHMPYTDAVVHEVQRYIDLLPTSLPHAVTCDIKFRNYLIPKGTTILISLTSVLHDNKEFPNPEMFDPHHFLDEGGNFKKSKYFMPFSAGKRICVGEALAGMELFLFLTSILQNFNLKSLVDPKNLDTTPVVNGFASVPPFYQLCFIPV

Cytochrome P450 2C19 = Cytochrome P450 2C19 (Homo sapiens, UniProt P33261); experiment: Inhibition of CYP2C19 (unknown origin); format: ADME
Cytochrome P450 2C19, sequence (P33261 whole entry): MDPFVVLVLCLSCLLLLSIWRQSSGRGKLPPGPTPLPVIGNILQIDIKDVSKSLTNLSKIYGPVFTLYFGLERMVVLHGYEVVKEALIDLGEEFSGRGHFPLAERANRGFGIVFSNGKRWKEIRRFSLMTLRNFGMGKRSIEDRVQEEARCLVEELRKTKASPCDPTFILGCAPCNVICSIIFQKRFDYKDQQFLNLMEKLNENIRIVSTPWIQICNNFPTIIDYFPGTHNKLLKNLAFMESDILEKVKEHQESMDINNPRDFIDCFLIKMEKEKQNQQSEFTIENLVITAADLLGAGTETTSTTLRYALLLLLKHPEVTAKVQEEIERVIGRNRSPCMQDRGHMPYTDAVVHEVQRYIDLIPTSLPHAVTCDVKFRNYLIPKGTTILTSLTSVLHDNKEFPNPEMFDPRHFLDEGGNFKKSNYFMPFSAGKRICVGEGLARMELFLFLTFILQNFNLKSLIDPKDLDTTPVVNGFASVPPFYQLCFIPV

Cytochrome P450 2D6 = Cytochrome P450 2D6 (Homo sapiens, UniProt P10635); experiment: Inhibition of CYP2D6 (unknown origin); format: ADME
Cytochrome P450 2D6, sequence (P10635 whole entry): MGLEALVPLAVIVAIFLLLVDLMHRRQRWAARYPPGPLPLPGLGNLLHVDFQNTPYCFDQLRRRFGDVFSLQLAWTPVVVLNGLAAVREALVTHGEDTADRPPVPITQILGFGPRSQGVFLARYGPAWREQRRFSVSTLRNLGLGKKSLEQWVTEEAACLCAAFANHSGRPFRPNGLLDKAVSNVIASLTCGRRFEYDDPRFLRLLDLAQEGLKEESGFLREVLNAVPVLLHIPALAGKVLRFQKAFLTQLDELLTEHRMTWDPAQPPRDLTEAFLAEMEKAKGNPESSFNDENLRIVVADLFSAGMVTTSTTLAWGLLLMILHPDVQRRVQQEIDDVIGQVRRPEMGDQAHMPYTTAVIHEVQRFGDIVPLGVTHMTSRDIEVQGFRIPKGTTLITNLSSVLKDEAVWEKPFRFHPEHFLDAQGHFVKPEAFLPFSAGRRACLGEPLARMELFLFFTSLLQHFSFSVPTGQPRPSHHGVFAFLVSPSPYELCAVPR

Cytochrome P450 3A4 = Cytochrome P450 3A4 (Homo sapiens, UniProt P08684); experiment: Inhibition of CYP3A4 (unknown origin); format: ADME
Cytochrome P450 3A4, sequence (P08684 whole entry): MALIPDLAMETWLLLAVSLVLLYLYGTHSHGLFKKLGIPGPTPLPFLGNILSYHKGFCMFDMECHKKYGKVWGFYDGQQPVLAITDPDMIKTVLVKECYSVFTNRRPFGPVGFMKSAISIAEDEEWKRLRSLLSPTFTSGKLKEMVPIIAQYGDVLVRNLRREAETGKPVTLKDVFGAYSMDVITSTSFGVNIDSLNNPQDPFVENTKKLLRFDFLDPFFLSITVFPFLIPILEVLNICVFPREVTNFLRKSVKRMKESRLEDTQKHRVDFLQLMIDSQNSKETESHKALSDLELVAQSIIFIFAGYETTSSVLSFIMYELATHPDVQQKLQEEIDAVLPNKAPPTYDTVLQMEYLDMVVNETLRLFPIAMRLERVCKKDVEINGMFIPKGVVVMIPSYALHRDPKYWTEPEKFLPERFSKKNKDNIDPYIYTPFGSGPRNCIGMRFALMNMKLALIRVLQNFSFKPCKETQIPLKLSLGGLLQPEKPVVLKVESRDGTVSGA

[8] = Half life in mouse hepatocytes
Staphylococcus aureus [9] = experiment: Antibacterial activity against methicillin-resistant Staphylococcus aureus ATCC 43300 at 6 ug/ml measured after 18 hrs by broth microdilution method relative to control; format: functional; details: ATCC 43300, 18 h

MIC (Staphylococcus aureus [1]): 2 µg/mL (≈ 5.19 µM)
IC50 [2]: 0.83 µg/mL (≈ 2.15 µM)
Compound: C/N=c1\ccc(-c2ccc(N3C[C@H](CNC(C)=O)OC3=O)cc2F)ccc1O

Compound: CC(=O)NC[C@H]1CN(c2ccc(N3CCOC(C)(C)C3)c(F)c2)C(=O)O1
MIC (Staphylococcus aureus [3]): 8 µg/mL (≈ 21.9 µM)

Compound: CC(=O)NC[C@H]1CN(c2ccc(-n3cncn3)c(F)c2)C(=O)O1
MIC (Staphylococcus aureus [1]): 4 µg/mL (≈ 12.5 µM)
IC50 [2]: 1.7 µg/mL (≈ 5.32 µM)

Compound: CCCC1(C)CN(c2ccc(N3C[C@H](CNC(C)=O)OC3=O)cc2F)CCO1 (some centres undefined)
MIC (Staphylococcus aureus [3]): 16 µg/mL (≈ 40.7 µM)

MIC (Staphylococcus aureus [4]): > 32 µg/mL
Compound: CC(=O)NC[C@H]1CN(c2ccc(N3CCOC(C)(CCCOC(C)=O)C3)c(F)c2)C(=O)O1 (some centres undefined)

Compound: CC(=O)NC[C@H]1CN(c2ccc(N3CCOC4(CCOC4)C3)c(F)c2)C(=O)O1 (some centres undefined)
inhibition at 6 µg/mL (Staphylococcus aureus [5]): 65%

MIC (Staphylococcus aureus [4]): > 32 µg/mL
Compound: CC(=O)NC[C@H]1CN(c2ccc(N3CCOC4(CCCNC4)C3)c(F)c2)C(=O)O1 (some centres undefined)

MIC (Staphylococcus aureus [4]): > 32 µg/mL
Compound: CC(=O)NC[C@H]1CN(c2ccc(N3CCOC4(CCNC4)C3)c(F)c2)C(=O)O1 (some centres undefined)

MIC (Staphylococcus aureus [4]): 9 µg/mL (≈ 22.1 µM)
solubility [6]: > 48.49 µg/mL
Stability [7]: 89%
INH (Cytochrome P450 1A2): > 100 µM
INH (Cytochrome P450 2C9): > 100 µM
INH (Cytochrome P450 2C19): > 100 µM
INH (Cytochrome P450 2D6): > 100 µM
INH (Cytochrome P450 3A4): > 100 µM
t1/2 [8]: 2.138 h
Compound: CC(=O)NC[C@H]1CN(c2ccc(N3CCO[C@]4(CCCOC4)C3)c(F)c2)C(=O)O1
EC50 (HepG2): > 30 µM

Compound: CCCC1(CO)CN(c2ccc(N3C[C@H](CNC(C)=O)OC3=O)cc2F)CCO1 (some centres undefined)
inhibition at 6 µg/mL (Staphylococcus aureus [5]): 48%

MIC (Staphylococcus aureus [4]): > 32 µg/mL
Compound: C=CCC1(COCc2ccccc2)CN(c2ccc(N3C[C@H](CNC(C)=O)OC3=O)cc2F)CCO1 (some centres undefined)

Compound: CC(=O)NC[C@H]1CN(c2ccc(N3CCOCC3)c(F)c2)C(=O)O1 [LINEZOLID]
IC50 [2]: 12.8 µg/mL (≈ 37.9 µM)
MIC (Staphylococcus aureus [3]): 1 µg/mL (≈ 2.96 µM)
Stability [7]: 98%
EC50 (HepG2): > 30 µM
INH (Cytochrome P450 1A2): > 100 µM
INH (Cytochrome P450 2C9): > 100 µM
INH (Cytochrome P450 2C19): > 100 µM
INH (Cytochrome P450 2D6): > 100 µM
INH (Cytochrome P450 3A4): > 100 µM
t1/2 [8]: > 3.613 h

MIC (Staphylococcus aureus [4]): > 32 µg/mL
Compound: CC(=O)NC[C@H]1CN(c2ccc(N3CCOC4(CCN(C)C4)C3)c(F)c2)C(=O)O1 (some centres undefined)

Compound: C=CCC1(C)CN(c2ccc(N3C[C@H](CNC(C)=O)OC3=O)cc2F)CCO1 (some centres undefined)
MIC (Staphylococcus aureus [3]): 16 µg/mL (≈ 40.9 µM)

MIC (Staphylococcus aureus [4]): 7 µg/mL (≈ 17.2 µM)
Compound: CC(=O)NC[C@H]1CN(c2ccc(N3CCOC4(CCCOC4)C3)c(F)c2)C(=O)O1 (some centres undefined)

Compound: CC(=O)NC[C@H]1CN(c2ccc(N3CCOC(C)(CCCO)C3)c(F)c2)C(=O)O1 (some centres undefined)
MIC (Staphylococcus aureus [3]): > 32 µg/mL

MIC (Staphylococcus aureus [4]): > 32 µg/mL
Compound: CC(=O)NC[C@H]1CN(c2ccc(N3CCOC(C)(CCN(C)C)C3)c(F)c2)C(=O)O1 (some centres undefined)

Compound: CC(=O)NC[C@H]1CN(c2ccc(N3CCN(C(=O)CO)CC3)c(F)c2)C(=O)O1 [EPEREZOLID]
MIC (Staphylococcus aureus [1]): 2 µg/mL (≈ 5.07 µM)
IC50 [2]: 4.2 µg/mL (≈ 10.6 µM)

MIC (Staphylococcus aureus [1]): 1 µg/mL (≈ 2.99 µM)
IC50 [2]: 0.95 µg/mL (≈ 2.84 µM)
Compound: CC(=O)NC[C@H]1CN(c2ccc(C3=CCOCC3)c(F)c2)C(=O)O1

Compound: CC(=O)NC[C@H]1CN(c2ccc(N3CCOC4(CCCN(C(C)=O)C4)C3)c(F)c2)C(=O)O1 (some centres undefined)
inhibition at 6 µg/mL (Staphylococcus aureus [9]): 18%
inhibition at 6 µg/mL (Staphylococcus aureus [5]): 18%

Compound: CC(=O)NC[C@H]1CN(c2ccc(N3CCO[C@@]4(CCCOC4)C3)c(F)c2)C(=O)O1
MIC (Staphylococcus aureus [3]): 5 µg/mL (≈ 12.3 µM)
MIC (Staphylococcus aureus [4]): 6 µg/mL (≈ 14.7 µM)
solubility [6]: > 52.15 µg/mL
Stability [7]: 94%
EC50 (HepG2): > 30 µM
INH (Cytochrome P450 1A2): > 100 µM
INH (Cytochrome P450 2C9): > 100 µM
INH (Cytochrome P450 2C19): > 100 µM
INH (Cytochrome P450 2D6): > 100 µM
INH (Cytochrome P450 3A4): > 100 µM
t1/2 [8]: 2.83 h
